We go through six molecules from ChEMBL document CHEMBL1131297, “N-(2-Benzoylphenyl)-L-tyrosine PPARgamma agonists. 3. Structure-activity relationship and optimization of the N-aryl substituent” (J Med Chem, 1998).

The structures appear in SMILES notation. In brackets after ≈: the same amount, converted by molar mass.

Data set [1] has as its target T1, Peroxisome proliferator-activated receptor gamma (Homo sapiens, UniProt P37231).
T1 sequence (P37231 whole entry): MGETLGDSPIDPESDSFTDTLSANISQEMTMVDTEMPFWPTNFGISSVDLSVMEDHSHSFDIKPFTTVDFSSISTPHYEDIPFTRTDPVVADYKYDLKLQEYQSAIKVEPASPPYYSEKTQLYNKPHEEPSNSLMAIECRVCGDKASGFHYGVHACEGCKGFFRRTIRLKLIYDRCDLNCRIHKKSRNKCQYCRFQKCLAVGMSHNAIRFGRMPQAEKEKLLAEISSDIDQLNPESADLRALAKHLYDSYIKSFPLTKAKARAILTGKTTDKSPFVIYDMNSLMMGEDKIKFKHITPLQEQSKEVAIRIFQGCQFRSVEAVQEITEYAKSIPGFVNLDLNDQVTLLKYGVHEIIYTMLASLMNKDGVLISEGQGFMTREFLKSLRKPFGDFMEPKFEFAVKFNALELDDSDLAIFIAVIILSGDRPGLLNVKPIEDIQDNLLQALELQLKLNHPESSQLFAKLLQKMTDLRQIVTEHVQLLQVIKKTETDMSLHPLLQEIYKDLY
Put plainly: The compound was tested functionally in vitro for inducing 50% of the maximum alkaline phosphatase activity (Transactivation) against Peroxisome proliferator activated receptor gamma. It is filed as functional.

Data set [2] addresses T1, Peroxisome proliferator-activated receptor gamma. Put plainly: The compound was tested in vitro for inhibiting the 50% binding of Peroxisome proliferator activated receptor gamma. The method in brief: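 Radioligand competition binding to the human PPARγ ligand-binding domain. IC50 is the concentration inhibiting 50% of specific radioligand binding. Apparent Ki = IC50/(1 + [L]/Kd), where [L] is the radioligand concentration and Kd its dissociation constant. Reported as pKi (−log Ki).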

The species entered for data set [3] is Rattus norvegicus. The data set is described as follows: Compound was tested for Antihyperlipidemic activity, activity is expressed as percent reduction of NEFAs. It is filed as functional. The method in brief:
(§1)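 Nine-week-old male Zucker diabetic fatty rats, n = 8/group, baseline-matched for plasma glucose. The highest test dose was given twice daily by oral gavage for 17 days. Tail-vein blood was drawn on days 0, 3, 7 and 17 for plasma glucose, insulin, triglycerides and NEFAs. The value is mean ± SEM percent reduction versus vehicle controls on day 17.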

A short description of data set [4]: Solubility in simulated gastric fluid. In kind it is physicochemical. Particulars: read-out: S. The method in brief: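 Solubility in simulated gastric fluid, pH 1.2, in temperature-controlled shaking water baths. Samples were drawn, passed through a 0.22-µm filter, diluted in water/acetonitrile (60:40), and quantified by HPLC on a phenyl reverse-phase column.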

Data set [5] concerns Rattus norvegicus. Put plainly: Compound was tested in vivo for Antihyperglycemic activity in diabetic rats, activity is expressed as percent reduction of HbA-1c. It is filed as functional. The method in brief:
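Male ZDF rats, nine weeks old, 8 per group, were matched at baseline on plasma glucose. They were dosed orally by gavage twice daily for 17 days at the maximum test dose. Glycosylated hemoglobin was measured on day 17. Data are mean ± SEM percent reduction relative to the vehicle control group.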

The test system of data set [6] is Rattus norvegicus. The data set is described as follows: Compound was tested in vivo for Antihyperglycemic activity in diabetic rats, activity is expressed as percent reduction of plasma glucose. In kind it is functional. A digest of the protocol:
as §1

The species named for data set [7] is Rattus norvegicus. Put plainly: Compound was tested for Antihyperlipidemic activity, activity is expressed as percent reduction of Triglycerides. It is filed as functional. The method in brief:
as §1

Data set [8] can be described thus: Solubility in phosphate buffer at pH 7.4. In kind it is physicochemical. A digest of the protocol: (§2)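 Solubility in 0.06 M phosphate buffer, pH 7.4, in temperature-controlled shaking water baths. Samples were drawn, passed through a 0.22-µm filter, diluted in water/acetonitrile (60:40), and quantified by HPLC on a phenyl reverse-phase column. Reported in mg/mL.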

Data set [9] in a line: Solubility in pH 7.4 Phosphate buffer. It is filed as physicochemical. A digest of the protocol: as §2

As to `CN(CCOc1ccc(CC(Nc2ccccc2C(=O)c2cccc3ccccc23)C(=O)O)cc1)c1nc2ccccc2o1` (stereo not drawn), the midpoint of the response in data set [1], the EC50, lay at 85.1 nM. The molecule also had a Ki in data set [2] of 3.24 nM.
Turning to `COC(=O)c1ccccc1N[C@@H](Cc1ccc(OCCc2nc(-c3ccccc3)oc2C)cc1)C(=O)O` [GW7845], the Reduction in the data set filed under Rattus norvegicus [3] amounted to 87%; in the data set on Rattus norvegicus [5], 40%; in the data set with Rattus norvegicus [6], 67%; in the data set listed under Rattus norvegicus [7] it was 82%. Besides, the results for the solubility in data set [4] and in data set [8] were less than 2 µg/mL and 300 µg/mL (≈ 599 µM), respectively.
Turning to `CN(CCOc1ccc(CC(Nc2ccccc2C(=O)c2cccc(OCc3ccccc3)c2)C(=O)O)cc1)c1nc2ccccc2o1` (stereo not drawn), the EC50 in data set [1] was 741 nM. For the same molecule, in data set [2], the affinity corresponds to a Ki of 53.7 nM.
The like results for `CN(CCOc1ccc(CC(Nc2ccccc2C(=O)c2ccc(-c3ccccc3)cc2)C(=O)O)cc1)c1nc2ccccc2o1` (stereo not drawn) were, in that order, 24 nM and 49 nM.
In the case of `Cc1c(C)c2c(c(C)c1O)CCC(C)(COc1ccc(CC3SC(=O)NC3=O)cc1)O2` (stereo not drawn) [TROGLITAZONE], the Reduction in the data set listed under Rattus norvegicus [3] was found to be 81%; with Rattus norvegicus [5], 35%; in the data set with Rattus norvegicus [6], 59%; in the data set listed under Rattus norvegicus [7] it was 85%.
Consider `Cc1oc(-c2ccccc2)nc1CCOc1ccc(C[C@H](Nc2ccccc2C(=O)c2ccccc2)C(=O)O)cc1` [FARGLITAZAR], for which the solubility in [9] and in data set [4] was less than 1 µg/mL throughout.
